Measurements from ChEMBL document CHEMBL5543089, “Discovery of a novel, highly potent EZH2 PROTAC degrader for targeting non-canonical oncogenic functions of EZH2” (Eur J Med Chem, 2024).
Active and inactive are the calls of the source. The calls are words filed in the database; no cut-off is given here.

Columns and labels:
[1] = target: von Hippel-Lindau disease tumor suppressor/Histone-lysine N-methyltransferase EZH2 (Homo sapiens, UniProt Q15910+P40337); assay: PROTAC activity at VHL/EZH2 degradation in MLLr AML cell line human EOL1 cells assessed as protein degradation at 0.5 uM measured after 24 hrs in presence of 0.05 uM MLN4924 by Western blot analysis; type: cell-based
Sequence of von Hippel-Lindau disease tumor suppressor/Histone-lysine N-methyltransferase EZH2 (P40337 whole entry, looked up): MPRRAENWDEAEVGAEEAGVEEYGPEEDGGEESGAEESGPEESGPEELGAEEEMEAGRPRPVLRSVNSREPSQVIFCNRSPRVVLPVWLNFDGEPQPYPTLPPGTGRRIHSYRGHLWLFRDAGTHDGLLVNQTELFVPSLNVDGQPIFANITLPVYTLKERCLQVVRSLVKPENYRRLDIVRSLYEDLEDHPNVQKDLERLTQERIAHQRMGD
Sequence of von Hippel-Lindau disease tumor suppressor/Histone-lysine N-methyltransferase EZH2 (Q15910 whole entry, looked up): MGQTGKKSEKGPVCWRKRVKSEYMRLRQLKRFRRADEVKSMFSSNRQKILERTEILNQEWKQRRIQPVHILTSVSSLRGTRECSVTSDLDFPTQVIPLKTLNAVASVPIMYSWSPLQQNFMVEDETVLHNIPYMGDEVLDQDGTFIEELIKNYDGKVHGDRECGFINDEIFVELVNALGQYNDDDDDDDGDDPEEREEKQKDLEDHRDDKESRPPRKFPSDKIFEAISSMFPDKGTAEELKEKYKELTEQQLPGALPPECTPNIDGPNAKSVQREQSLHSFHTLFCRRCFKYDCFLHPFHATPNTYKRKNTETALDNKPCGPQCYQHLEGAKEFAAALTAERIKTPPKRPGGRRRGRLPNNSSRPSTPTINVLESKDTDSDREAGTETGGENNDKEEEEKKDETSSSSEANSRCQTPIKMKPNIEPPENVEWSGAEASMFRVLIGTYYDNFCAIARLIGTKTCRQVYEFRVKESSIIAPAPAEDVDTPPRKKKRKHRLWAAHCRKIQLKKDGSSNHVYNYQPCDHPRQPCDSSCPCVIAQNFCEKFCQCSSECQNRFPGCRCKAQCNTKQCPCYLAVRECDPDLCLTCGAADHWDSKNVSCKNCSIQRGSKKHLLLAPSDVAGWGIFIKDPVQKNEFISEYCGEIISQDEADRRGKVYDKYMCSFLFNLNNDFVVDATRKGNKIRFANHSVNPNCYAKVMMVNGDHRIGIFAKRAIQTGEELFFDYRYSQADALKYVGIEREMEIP
Summary of the method: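 EOL-1 cells were pre-treated for 2 h with MLN4924 (0.05 μM), EPZ-6438 (5 μM) or VHL-1 (5 μM), then given 0.5 μM degrader for 24 h. EZH2 was assessed by Western blot against β-actin. Blots are representative of two biological experiments.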

[2] = target: Histone-lysine N-methyltransferase NSD3 (Homo sapiens) (UniProt Q9BZ95); assay: Inhibition of human NSD3 assessed as methyltransferase activity using Nucleosomes as substrate at 10 uM by radioisotope based MT HotSpot assay relative to control
Sequence of Histone-lysine N-methyltransferase NSD3 (Homo sapiens) (Q9BZ95 whole entry): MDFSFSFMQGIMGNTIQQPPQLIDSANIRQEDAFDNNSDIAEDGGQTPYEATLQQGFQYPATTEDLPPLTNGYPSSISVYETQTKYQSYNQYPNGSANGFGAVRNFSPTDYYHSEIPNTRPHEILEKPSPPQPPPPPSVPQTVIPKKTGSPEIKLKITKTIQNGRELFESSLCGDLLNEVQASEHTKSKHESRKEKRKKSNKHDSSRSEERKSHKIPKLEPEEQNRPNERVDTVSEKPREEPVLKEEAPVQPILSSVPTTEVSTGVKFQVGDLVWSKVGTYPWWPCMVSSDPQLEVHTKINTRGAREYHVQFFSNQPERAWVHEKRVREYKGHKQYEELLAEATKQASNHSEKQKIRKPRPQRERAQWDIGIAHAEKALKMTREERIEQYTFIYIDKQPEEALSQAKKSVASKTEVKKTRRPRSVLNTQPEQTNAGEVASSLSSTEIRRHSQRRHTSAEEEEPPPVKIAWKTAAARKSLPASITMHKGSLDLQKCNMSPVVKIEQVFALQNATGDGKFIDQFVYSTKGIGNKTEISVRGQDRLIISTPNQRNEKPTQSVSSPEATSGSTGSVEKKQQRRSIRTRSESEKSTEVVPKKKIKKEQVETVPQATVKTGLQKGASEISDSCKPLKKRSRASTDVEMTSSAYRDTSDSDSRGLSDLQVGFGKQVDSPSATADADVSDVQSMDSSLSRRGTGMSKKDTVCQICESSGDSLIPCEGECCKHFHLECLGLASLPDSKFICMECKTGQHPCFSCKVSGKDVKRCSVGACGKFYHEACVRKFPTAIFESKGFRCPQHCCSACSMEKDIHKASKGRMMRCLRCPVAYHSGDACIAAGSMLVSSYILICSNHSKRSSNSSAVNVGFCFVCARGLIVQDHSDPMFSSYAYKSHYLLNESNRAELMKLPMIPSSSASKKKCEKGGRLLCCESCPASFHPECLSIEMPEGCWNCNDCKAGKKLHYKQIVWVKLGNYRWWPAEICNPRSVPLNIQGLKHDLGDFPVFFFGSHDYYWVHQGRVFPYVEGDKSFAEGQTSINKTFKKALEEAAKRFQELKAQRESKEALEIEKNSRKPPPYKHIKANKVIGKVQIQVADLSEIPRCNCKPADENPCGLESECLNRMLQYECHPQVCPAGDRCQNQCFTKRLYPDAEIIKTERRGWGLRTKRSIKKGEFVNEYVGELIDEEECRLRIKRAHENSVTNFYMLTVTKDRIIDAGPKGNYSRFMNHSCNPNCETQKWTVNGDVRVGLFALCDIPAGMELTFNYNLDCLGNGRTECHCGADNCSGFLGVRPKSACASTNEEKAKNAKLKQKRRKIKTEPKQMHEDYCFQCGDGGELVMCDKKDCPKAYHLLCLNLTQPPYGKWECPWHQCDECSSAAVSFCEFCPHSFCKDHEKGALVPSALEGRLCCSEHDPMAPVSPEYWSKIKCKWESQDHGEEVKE
Summary of the method: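 Radioisotope-based methyltransferase assay (MT HotSpot) run by a contract lab. Compound was tested at 10 μM against a panel of 20 methyltransferases, in duplicate. Values are means ± SD of two replicates.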

[3] = tested on: RS4-11; assay: Anti-proliferative activity against human RS4-11 cells assessed as cell viability measured after 5 days incubation by CCK-8 assay; type: functional, cell-based; conditions: RS4-11, 120 h
Summary of the method: (§1)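 Cells plated at 3,000–10,000 per well and exposed to serial dilutions for 5 days at 37 °C. CCK-8 (1x) was added for 2–4 h, with absorbance read at 450 nm against a 690 nm reference. IC50 was taken from curve fits. Leukemia lines were grown in RPMI-1640, K562 in IMDM and MDA-MB-468 in DMEM, all with 10 % FBS. Values are means ± SD of two biological experiments (three for BT549 and MDA-MB-468).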

[4] = tested on: BT-549; assay: Anti-proliferative activity against human BT-549 cells assessed as cell growth inhibition measured after 5 days incubation by CCK-8 assay; type: functional, cell-based; conditions: BT-549, 120 h; summary of the method: as §1
[5] = Plasma concentration in mouse at 50 mg/kg, ip measured after 9 hrs; conditions: in vivo

Activity [1]: inactive | inhibition [2]: < 50% | IC50 [3]: 410 nM | IC50 [4]: 1450 nM | plasma concentration [5]: Stable
SMILES: CCN(c1cc(-c2ccc(CN3CCN(CCC(=O)NCCCCCCCCCCC(=O)N[C@H](C(=O)N4C[C@H](O)C[C@H]4C(=O)NCc4ccc(-c5scnc5C)cc4)C(C)(C)C)CC3)cc2)cc(C(=O)NCc2c(C)cc(C)[nH]c2=O)c1C)C1CCOCC1
